Measured values as given in the M2OR odorant receptor database.

Each compound was assayed against T1, Or5p80 (Mus musculus) (UniProt Q8VG42). Conditions: stereoisomer not certain.
T1 sequence (whole entry): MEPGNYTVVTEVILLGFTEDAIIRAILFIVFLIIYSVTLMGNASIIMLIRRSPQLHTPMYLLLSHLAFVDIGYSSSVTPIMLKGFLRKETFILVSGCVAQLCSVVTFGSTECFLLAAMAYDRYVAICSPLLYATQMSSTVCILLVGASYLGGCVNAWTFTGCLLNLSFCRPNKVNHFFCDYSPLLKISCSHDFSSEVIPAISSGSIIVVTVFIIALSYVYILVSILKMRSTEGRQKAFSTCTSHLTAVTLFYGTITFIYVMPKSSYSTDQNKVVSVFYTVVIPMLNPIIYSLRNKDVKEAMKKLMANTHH
Outline: (§1)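 Transient luciferase assays in mammalian cell lines were common, though methods varied by source. The values come from published papers and their supplementary material, with extra details from the original authors when needed. Responsive refers to a measured signal the original authors judged statistically different from baseline, and non-responsive (inactive) to the remainder.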

Odorant receptor agonist call, active:
O=c1ccc2ccccc2o1

Odorant receptor agonist call, inactive:
CCCCCC1=C(C)CCC1=O, O=C1CCOc2ccccc21, CCCCCCC(C)=O, CCC(=O)O, CCCCCCCC(C)=O, CCCCCCCCCCO, CC12CCC(CC1=O)C2(C)C (stereo not drawn), CCCCOC=O, CCCCC(=O)CC, CCOC(=O)C(C)C, COc1cc(C(=O)O)ccc1O, CCCC(=O)C(C)=O, CCCCCCCCCC(=O)[O-].[H+], CCC(C(=O)O)c1ccccc1 (stereo not drawn), CCCCCCCCCS, CC(=O)OCc1ccccc1, CCCCCCOC(C)=O, CC(C)=CCCC(C)CCO (stereo not drawn), CC(=O)Oc1ccccc1, c1ccccc1, CCCCCC=O, CCCCC(C)=O, O=C1Cc2ccccc2O1

The compounds below were run against T2, Or7a40 (Mus musculus) (UniProt Q9JHB2). Conditions: stereoisomer not certain.
T2 sequence (whole entry): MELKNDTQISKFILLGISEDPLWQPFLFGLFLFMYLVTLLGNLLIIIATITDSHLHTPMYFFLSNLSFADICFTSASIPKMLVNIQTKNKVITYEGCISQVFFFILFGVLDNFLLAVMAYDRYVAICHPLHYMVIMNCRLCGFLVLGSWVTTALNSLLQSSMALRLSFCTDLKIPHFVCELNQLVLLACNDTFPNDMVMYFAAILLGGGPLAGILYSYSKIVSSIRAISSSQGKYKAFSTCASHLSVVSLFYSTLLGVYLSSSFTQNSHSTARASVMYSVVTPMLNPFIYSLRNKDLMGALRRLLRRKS
Outline: as §1

Odorant receptor agonist call, active:
CCCCCC1=C(C)CCC1=O

Odorant receptor agonist call, inactive:
O=C1CCOc2ccccc21, CCCCCCC(C)=O, O=c1ccc2ccccc2o1, CCC(=O)O, CCCCCCCC(C)=O, CCCCCCCCCCO, CC12CCC(CC1=O)C2(C)C (stereo not drawn), CCCCOC=O, CCCCC(=O)CC, CCOC(=O)C(C)C, COc1cc(C(=O)O)ccc1O, CCCC(=O)C(C)=O, CCCCCCCCCC(=O)[O-].[H+], CCC(C(=O)O)c1ccccc1 (stereo not drawn), CCCCCCCCCS, CC(=O)OCc1ccccc1, CCCCCCOC(C)=O, CC(C)=CCCC(C)CCO (stereo not drawn), CC(=O)Oc1ccccc1, c1ccccc1, CCCCCC=O, CCCCC(C)=O, O=C1Cc2ccccc2O1
